Drawing on PubChem BioAssay, this text covers GFP response vs DMSO, GFP response relative to DMSO and GFP response, % of DMSO for 17 molecules.

The source made the active and inactive calls.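 How the source made its calls, unless noted: active means GFP response above 150% of the DMSO level; inconclusive means fewer than 70 events counted for a yeast strain; inactive means the rest.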

The nature of assay [1]: hit retest on RPL19A-GFP reporter strain – cell-based, S. cerevisiae, flow cytometry, cherry picks, mother/daughter gates, confirmation (AID 2270;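 active means GFP response below 50% of the DMSO control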). Particulars: 3 h, at 10 µM, stronger effect = lower value, 100 = same GFP as DMSO wells. In general terms: In flow cytometry, cells or beads pass a laser one at a time.
The nature of assay [2]: yeast TOR pathway reporter LAP4-GFP change – cell-based, cherry picks, flow cytometry, mother/daughter gates, confirmation (AID 2271;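 active means GFP response above 150% of the DMSO control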;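 further: ratio of sample to DMSO plate mean so 100% equals DMSO level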). Particulars: S. cerevisiae LAP4-GFP strain, 3 h, at 10 µM, stronger effect = higher value, 100 means same as DMSO control. In short, it runs like this: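 System – GFP-fusion yeast strain · Amount – 0.2 OD600 cells · Buffer or medium – SC growth medium · Dosing – single test-compound dose, 10 µM final · Schedule – 3 h treatment at 30 °C with rotation · Detection – GFP by flow cytometry · Read-out – per-gate (all, mother, daughter) GFP response vs DMSO · Benchmarks – positive rapamycin (400 ng/mL), negative DMSO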

The nature of assay [3]: TOR pathway reporter MEP2-GFP, retest of hits – S. cerevisiae, flow cytometry GFP, cherry picks, confirmation (AID 2272;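 active means GFP response above 150% of the DMSO control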;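 further: ratio of well signal to plate DMSO mean so 100% equals DMSO level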). The note with it: S. cerevisiae MEP2-GFP strain, 3 h, at 10 µM, stronger effect = higher value.
Assay [4] in a line: yeast AGP1-GFP fluorescence change, single-dose – cell-based, flow cytometry, S. cerevisiae, cherry picks, confirmation (AID 2273).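 Further: median GFP channel fluorescence over the whole cell population gate.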 Particulars: S. cerevisiae AGP1-GFP strain, 3 h, at 10 µM.
Assay [5] can be described thus: TOR pathway CIT2 reporter hit retest – S. cerevisiae, GFP fusion, cherry picks, mother/daughter gates, confirmation (AID 2274). The note with it: S. cerevisiae CIT2-GFP strain, flow cytometry, 3 h, at 10 µM, stronger effect = higher value.
Where [6] appears, read: measured here: daughter cell gate.
Where [7] appears, read: measured here: mother cell gate.
[8] abbreviates: measured here: daughter cell gate response.
Setting [9] is: measured here: mother cell gate response.

`Cc1ccccc1C(=O)Nc1ccccc1`: the GFP response vs DMSO in assay [1] was 96.4% (inactive); in assay [1] (setting [6]), 94.9%; in assay [1] (setting [7]), 97.4%; in assay [3] it was 96.2% (inactive). Moreover, the GFP response relative to DMSO was 96.7% (inactive) in assay [2], 97.6% in assay [2] (setting [8]) and 97.2% in assay [2] (setting [9]). The GFP response, % of DMSO in assay [4] is 100% (inactive); in assay [5] it was 101% (inactive); in assay [5] (setting [6]), 103%; in assay [5] (setting [7]) it was 102%.
For `O=C(COC(=O)/C=C/c1cccs1)Nc1nc(-c2ccccc2)cs1`, the GFP response vs DMSO in assay [1] was 101% (inactive); in assay [1] (setting [6]), 99.9%; in assay [1] (setting [7]) it was 99.7%; in assay [3], 105% (inactive). Further, the GFP response relative to DMSO in assay [2] is 102% (inactive); in assay [2] (setting [8]), 101%; in assay [2] (setting [9]) it was 101%. The GFP response, % of DMSO in assay [4] is 93.3% (inactive); in assay [5] it was 99.7% (inactive); in assay [5] (setting [6]), 99.1%; in assay [5] (setting [7]), 98.5%.
For the molecule `CSc1ccc(/C=C/C(=O)c2c(O)cc(C)oc2=O)cc1`, the GFP response vs DMSO is 105% (inactive) in assay [1], 106% in assay [1] (setting [6]), 103% in assay [1] (setting [7]) and 120% (inactive) in assay [3]. Moreover, the GFP response relative to DMSO in assay [2] was 131% (inactive); in assay [2] (setting [8]) it was 125%; in assay [2] (setting [9]), 135%. Moreover, the GFP response, % of DMSO in assay [4] was 96.3% (inactive).
Take `CN(C)c1ccc(N=Cc2nc(-c3ccccc3)oc2OC(=O)c2cccc(Br)c2)cc1`: the GFP response vs DMSO in assay [1] was 96.2% (inactive); in assay [1] (setting [6]), 90.4%; in assay [1] (setting [7]) it was 89.1%; in assay [3], 94.4% (inactive). Moreover, the GFP response relative to DMSO in assay [2] was 93.7% (inactive); in assay [2] (setting [8]) it was 84.2%; in assay [2] (setting [9]), 93%. Also, the GFP response, % of DMSO in assay [4] was 98.1% (inactive); in assay [5], 92.2% (inactive).
For the molecule `Oc1c(CN2CCCCC2)cc(Br)c2cccnc12`, the GFP response vs DMSO in assay [1] is 106% (inactive); in assay [1] (setting [6]) it was 103%; in assay [1] (setting [7]), 105%; in assay [3] it was 118% (inactive). Besides, the values for the GFP response relative to DMSO in assay [2], in assay [2] (setting [8]) and in assay [2] (setting [9]) were 208% (active), 181% and 208%, respectively. Also, the GFP response, % of DMSO in assay [4] is 96.7% (inactive); in assay [5], 102% (inactive); in assay [5] (setting [6]), 104%; in assay [5] (setting [7]), 91%.
`CNC(=O)/C(C#N)=C/c1c(N2CCCCCC2)nc2ccccn2c1=O`: the GFP response vs DMSO is 98.7% (inactive) in assay [1], 100% in assay [1] (setting [6]), 98.2% in assay [1] (setting [7]) and 112% (inactive) in assay [3]. Moreover, the GFP response relative to DMSO is 104% (inactive) in assay [2], 104% in assay [2] (setting [8]) and 106% in assay [2] (setting [9]). In addition, the GFP response, % of DMSO in assay [4] is 98.6% (inactive); in assay [5], 108% (inactive); in assay [5] (setting [6]), 110%; in assay [5] (setting [7]), 108%.
Turning to `Cc1ccccc1N1C(=O)c2sc3nc4c(c(=O)n3c2C1=O)CCC4`, the GFP response vs DMSO in assay [1] was 96.2% (inactive); in assay [1] (setting [6]), 94.9%; in assay [1] (setting [7]), 96.3%; in assay [3], 99% (inactive). The GFP response relative to DMSO in assay [2] was 107% (inactive); in assay [2] (setting [8]), 107%; in assay [2] (setting [9]) it was 110%. Also, the GFP response, % of DMSO in assay [4] is 102% (inactive); in assay [5] it was 90.1% (inactive); in assay [5] (setting [6]) it was 90.2%; in assay [5] (setting [7]), 88.2%.
`O=[N+]([O-])c1cc(C(F)(F)F)ccc1Sc1ccc2ccccc2n1`: the GFP response vs DMSO in assay [1] was 95.8% (inactive); in assay [1] (setting [6]), 97%; in assay [1] (setting [7]), 96.4%; in assay [3] it was 102% (inactive). In addition, the GFP response relative to DMSO in assay [2] was 115% (inactive); in assay [2] (setting [8]), 109%; in assay [2] (setting [9]), 115%. Also, the GFP response, % of DMSO was 97.5% (inactive) in assay [4], 95% (inactive) in assay [5], 98.3% in assay [5] (setting [6]) and 93.3% in assay [5] (setting [7]).
Turning to `O=C1CC(Sc2nnc(-c3ccccc3O)o2)C(=O)N1c1ccccc1` (configuration not stated), the GFP response vs DMSO was 95.1% (inactive) in assay [1], 98.3% in assay [1] (setting [6]), 93.1% in assay [1] (setting [7]) and 101% (inactive) in assay [3]. Besides, the GFP response relative to DMSO was 104% (inactive) in assay [2], 101% in assay [2] (setting [8]) and 105% in assay [2] (setting [9]). Also, the GFP response, % of DMSO is 104% (inactive) in assay [4], 106% (inactive) in assay [5], 103% in assay [5] (setting [6]) and 106% in assay [5] (setting [7]).
Take `Cc1c(NC(=O)/C(C#N)=C/c2c(N3CCCCC3)nc3ccccn3c2=O)c(=O)n(-c2ccccc2)n1C`: the GFP response vs DMSO in assay [1] was 95% (inactive); in assay [1] (setting [6]), 95.1%; in assay [1] (setting [7]) it was 96.6%; in assay [3], 96.2% (inactive). Further, the GFP response relative to DMSO in assay [2] is 94.1% (inactive); in assay [2] (setting [8]) it was 94.4%; in assay [2] (setting [9]), 95.1%. For the same molecule, the GFP response, % of DMSO in assay [4] is 109% (inactive); in assay [5], 101% (inactive); in assay [5] (setting [6]), 105%; in assay [5] (setting [7]) it was 101%.
With `O=c1oc(/C=C/c2ccc([N+](=O)[O-])s2)nc2ccccc12`, the GFP response vs DMSO in assay [1] is 112% (inactive); in assay [1] (setting [6]), 113%; in assay [1] (setting [7]), 108%; in assay [3], 267% (active). In addition, the GFP response relative to DMSO in assay [2] is 184% (active); in assay [2] (setting [8]), 180%; in assay [2] (setting [9]), 189%. Besides, the GFP response, % of DMSO is 107% (inactive) in assay [4], 183% (active) in assay [5], 180% in assay [5] (setting [6]) and 181% in assay [5] (setting [7]).
For the molecule `O=C1c2ccsc2SCCN1Cc1c(Cl)cccc1Cl`, the GFP response vs DMSO in assay [1] was 102% (inactive); in assay [1] (setting [6]), 99.2%; in assay [1] (setting [7]), 102%; in assay [3], 93.5% (inactive). In addition, the GFP response relative to DMSO is 98.7% (inactive) in assay [2], 97.2% in assay [2] (setting [8]) and 102% in assay [2] (setting [9]). The GFP response, % of DMSO in assay [4] is 93.9% (inactive); in assay [5] it was 103% (inactive); in assay [5] (setting [6]), 101%; in assay [5] (setting [7]), 104%.
Turning to `CS(=O)(=O)Nc1ccc(C2=NN(S(C)(=O)=O)C(c3ccc4c(c3)OCO4)C2)cc1` (configuration not stated), the GFP response vs DMSO is 98.6% (inactive) in assay [1], 98.4% in assay [1] (setting [6]), 99.4% in assay [1] (setting [7]) and 104% (inactive) in assay [3]. Further, the values for the GFP response relative to DMSO in assay [2], in assay [2] (setting [8]) and in assay [2] (setting [9]) were 97.4% (inactive), 102% and 99.3%, respectively. For the same molecule, the GFP response, % of DMSO in assay [4] was 102% (inactive); in assay [5] it was 103% (inactive); in assay [5] (setting [6]) it was 99.7%; in assay [5] (setting [7]), 103%.
With `CC(Oc1cccc(Cl)c1)C(=O)Nc1nc(-c2ccccn2)cs1` (configuration not stated), the GFP response vs DMSO in assay [1] is 105% (inactive); in assay [1] (setting [6]) it was 97%; in assay [1] (setting [7]), 103%; in assay [3] it was 104% (inactive). Moreover, the GFP response relative to DMSO is 161% (active) in assay [2], 140% in assay [2] (setting [8]) and 167% in assay [2] (setting [9]). The GFP response, % of DMSO in assay [4] is 90.8% (inactive); in assay [5], 86.1% (inactive); in assay [5] (setting [6]) it was 93.2%; in assay [5] (setting [7]) it was 81.6%.
Regarding `Cc1[nH]n(-c2ncc(-c3ccccc3)s2)c(=O)c1C(c1ccc(Cl)cc1)C(C#N)C#N` (configuration not stated), the GFP response vs DMSO in assay [1] is 94.5% (inactive); in assay [1] (setting [6]) it was 98.1%; in assay [1] (setting [7]), 91.6%; in assay [3], 106% (inactive). For the same molecule, the GFP response relative to DMSO in assay [2] is 156% (active); in assay [2] (setting [8]), 136%; in assay [2] (setting [9]), 159%. Also, the GFP response, % of DMSO in assay [4] is 100% (inactive); in assay [5] it was 95.8% (inactive); in assay [5] (setting [6]), 101%; in assay [5] (setting [7]), 89.3%.
`Cc1cc(O)c(C(=O)/C=C/c2cccc([N+](=O)[O-])c2)c(=O)o1`: the GFP response vs DMSO was 98.7% (inactive) in assay [1], 101% in assay [1] (setting [6]), 95.8% in assay [1] (setting [7]) and 110% (inactive) in assay [3]. The GFP response relative to DMSO in assay [2] was 149% (inactive); in assay [2] (setting [8]), 142%; in assay [2] (setting [9]), 152%. The GFP response, % of DMSO is 107% (inactive) in assay [4], 86.1% (inactive) in assay [5], 90.5% in assay [5] (setting [6]) and 81.5% in assay [5] (setting [7]).
`Oc1c(Br)cc(Br)cc1C=Nc1ccc2[nH]ncc2c1`: the GFP response vs DMSO in assay [1] is 99.5% (inactive); in assay [1] (setting [6]), 89.2%; in assay [1] (setting [7]) it was 97.2%; in assay [3], 112% (inactive). The GFP response relative to DMSO in assay [2] was 185% (active); in assay [2] (setting [8]) it was 124%; in assay [2] (setting [9]), 176%. Besides, the GFP response, % of DMSO was 102% (inactive) in assay [4], 96.4% (inactive) in assay [5], 102% in assay [5] (setting [6]) and 87.5% in assay [5] (setting [7]).
